# In the library only some 2% were active in any assay of this set; here they are far more common.
# CASP6 VEID inh – human caspase-6 inhibitors, primary screen, biochemical, VEID-R110 fluorescence, single point, set 2. P55212. purified caspase-6, Z-VEID-R110 cleavage fluorescence. inhibition, % at 12.5 µM. actives 0.53% (n = 350,000). AID 686996, 2013;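 active means mean inhibition across replicates at least about 35%, with every replicate also reaching that limit, limit read from the data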;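 further: 0% = median of neutral control wells and 100% = no fluorescence left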
# Target sequence (P55212 24-179 limits assumed): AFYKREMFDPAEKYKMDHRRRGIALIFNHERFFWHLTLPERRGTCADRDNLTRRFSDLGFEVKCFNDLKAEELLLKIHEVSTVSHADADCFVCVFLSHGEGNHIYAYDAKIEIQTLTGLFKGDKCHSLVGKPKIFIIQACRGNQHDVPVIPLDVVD
# Target sequence (P55212 194-293 limits assumed): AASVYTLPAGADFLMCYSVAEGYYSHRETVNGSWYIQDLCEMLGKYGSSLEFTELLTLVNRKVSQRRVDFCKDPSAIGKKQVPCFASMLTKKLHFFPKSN
# DENV2 CPE rescue – inhibitors of DENV2 cytopathic effect, primary screen, cell-based, plate reader, single concentration; DENV2-infected cells, cytopathic effect rescue; CPE inhibition, % at 9.99 µM; actives 1.7% (n = 350,000); in the data active means CPE inhibition above about 20%, passing the limit was not always enough; tested in BHK-21 cells;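 further: 0% = median of neutral control wells and 100% = median of positive control wells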
# XiGFP reactiv – activators of inactive X chromosome reactivation, primary screen, imaging, XiGFP fibroblasts, GFP high-content imaging, set 2. activation, % at 7.58 µM. AID 743238, 2013. actives 0.055% (n = 360,000). XiGFP mouse fibroblasts, % GFP-positive cells imaging, 3 d; cells co-treated with 5-aza-dC sensitizer; scaled so ellipticine positive control = 100%;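 active means mean normalized replicate activation at least 10% and every replicate at or above 10%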;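 further: 0% = median of on-plate neutral control wells and 100% = ellipticine 6 µM median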
#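 Material: XiGFP fibroblasts, SV40-immortalized. Buffer or medium: DMEM plus 5-aza-dC sensitizer. Compound: single concentration per compound, delivered by pin transfer. Times: 3 days compound exposure. Controls: ellipticine 6 µM.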
# CaV13 ICDI inh – Disruptors of the CACNA1D IQ motif to Ca2+-dependent inactivation inhibitor domain association, primary screening, Förster resonance energy transfer in intact living … | HEK cells, CFP/YFP FRET ICDI-IQ, plate reader, 10 min; percent FRET-ratio fall versus neutral wells | inhibition, % at 12.3 µM | actives 0.098% (n = 340,000) | AID 743397;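 active means mean replicate inhibition of at least 30% and at least 1% of replicates passing that level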;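 further: 0% = median of the neutral control wells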
# FN deposit inh – inhibitors of fibronectin matrix deposition, primary screen, AH1F cells, Alexa488-fibronectin fluorescence, plate reader | AH1F fibroblasts, overnight | actives 0.086% (n = 350,000) | inhibition, % at 12.6 µM;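 active means mean inhibition across replicates of 30% or more, regardless of how many single replicates reach that level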;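 further: positive control wells lacked labelled fibronectin entirely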
#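 Assay system: AH1F fibroblasts / Quantity: 10000 cells per well / Medium: DMEM plus 2% serum, read in PBS / Reagent: labelled fibronectin 24 nM / Dosing: single dose, pinned / Times: 1 h cell attachment, overnight exposure to compound and label / Signal: fluorescence, ex 485 nm, em 525 nm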
# Starred values were filed as active, the others as inactive; ? = inconclusive; / = no result shown; + = active, no number.
SMILES,CASP6 VEID inh,DENV2 CPE rescue,XiGFP reactiv,CaV13 ICDI inh,FN deposit inh
COc1ccc2c3c([nH]c2c1)[C@@H](CO)N(C(=O)Nc1ccccc1F)CC31CCN(C(C)=O)CC1,/,-3,0,/,/
COc1ccc(-c2nc3c(C)cc(Br)cn3c2Cc2cccc(F)c2)cc1OC,0,89*,/,-7,8
COc1ccc2c3c(n(C)c2c1)[C@H](CO)N(CC1CC1)CC31CCN(Cc2nccs2)CC1,/,45*,0,/,/
CN1c2ccc(-c3cccc(F)c3)cc2[C@H]2[C@H](CCN2C(=O)c2ccccc2F)[C@H]1CO,-2,69*,0,/,-2
CCc1cc(=O)oc2cc(C)cc(OC(C)C(=O)NC(Cc3c[nH]c4ccc(O)cc34)C(=O)O)c12 (stereo not drawn),6,68*,/,/,/
CCCNC(=O)C[C@@H]1CC[C@@H]2[C@H](COc3ccc(NC(=O)Nc4cccc(C)c4)cc3C(=O)N2C)O1,1,0,0,/,-3
O=C(O)C1C2C=CC(C2)C1C(=O)NCc1cccs1 (stereo not drawn),45*,7,0,-6,10
COc1cc2oc3cc(C#Cc4ccc(N)cc4)ccc3c(=O)c2cc1OC,-2,?,0,-16,2
Cc1cc2c(NC(=O)Nc3ccc(C(F)(F)F)cc3)cccc2nn1,54*,6,0,-4,-8
Cc1cccc(-c2ccc([C@@H]3[C@H](CO)N4CCCCN(S(=O)(=O)c5cccs5)C[C@@H]34)cc2)c1,-4,1,0,/,/
CCOC(=O)C(NC(=O)NCc1ccc(F)cc1)(OCC)C(F)(F)F (stereo not drawn),/,/,/,-8,/
Nc1ccc2c(O)cc(S(=O)(=O)O)cc2c1,77*,-1,0,-6,-6
CCN(C(=O)COC(=O)c1cc(=O)[nH]c2ccccc12)c1c(N)n(Cc2ccccc2)c(=O)[nH]c1=O,3,65*,0,-6,2
COc1ccc(S(=O)(=O)Nc2cc(SCC(=O)O)c(O)c3ccccc23)cc1,93*,-3,0,-10,6
N#C/C(=C\c1ccc(O)cc1)C(=O)NCc1ccccc1,2,0,0,-6,-3
COc1ccc(NC(=O)Nc2ccc3c(c2)CC(=O)N([C@H](C)CO)C[C@H](C)[C@H](CN(C)S(=O)(=O)c2cn(C)cn2)O3)cc1,-1,27*,-1,/,/
N#C[C@@H]1[C@@H](c2ccc(/C=C/c3ccccc3)cc2)[C@@H](CO)N1C(=O)C1CCCC1,-1,26*,0,/,-4
COc1ccc(NC(=O)N(C)C[C@H]2Oc3c(NC(=O)CCCCCC(=O)Nc4ccccc4N)cccc3C(=O)N([C@@H](C)CO)C[C@H]2C)cc1,1,34*,0,/,-4
Cc1ccc(C(O)c2ncc(-c3cccc4ccccc34)[nH]2)cc1F (stereo not drawn),2,-8,0,-4,30*
CNC[C@@H]1Oc2ccc(NC(=O)NC(C)C)cc2C(=O)N(C)C[C@@H]1C,/,/,0,/,-4
CCN1C(=O)N/C(=C/c2ccc(C)o2)C1=O,42*,/,0,-5,-5
CCC(=O)N1C[C@@H](C)[C@H](OC)CN(C)C(=O)c2cc(NC(=O)c3cc(C)on3)ccc2OC[C@H]1C,/,/,0,/,-9
CC(C)NC(=O)N(C)C[C@H]1Oc2ccc(NC(=O)Cc3cn(C)c4ccccc34)cc2C(=O)N([C@@H](C)CO)C[C@@H]1C,1,6,0,/,/
CO[C@H]1CN(C)C(=O)c2ccc(NS(C)(=O)=O)cc2OC[C@@H](C)N(C)C[C@@H]1C,-2,?,0,/,0
COc1ccccc1NC(=O)C(C)OC(=O)C1CC(=O)N(Cc2ccco2)C1 (stereo not drawn),1,9,0,-12,-3
SMILES,CASP6 VEID inh,DENV2 CPE rescue,XiGFP reactiv,CaV13 ICDI inh,FN deposit inh
CN1c2ccc(-c3ccccc3)cc2[C@H]2[C@H](CCN2C(=O)c2ccncc2)[C@H]1CO,-5,-8,0,/,-27
c1cc2cc(-c3c(-c4ccc5c(c4)OCO5)noc3-c3ccsc3)ccc2[nH]1,-2,120*,0,-9,-1
CCCC#Cc1cnc2c(c1)C(=O)N([C@H](C)CO)C[C@H](C)[C@H](CN(C)Cc1ccc3c(c1)OCO3)O2,/,/,0,/,/
COC(=O)Nc1ccc(S(=O)(=O)N2CCCc3ccccc32)cc1,/,/,/,-5,15*
CC(C)NC(=O)N(C)C[C@@H]1OCCCC[C@H](C)Oc2ccc(NC(=O)Nc3ccc(F)cc3)cc2C(=O)N([C@@H](C)CO)C[C@H]1C,-2,39*,0,/,/
C[n+]1cccc2cccc([O-])c21,52*,-3,0,-8,3
COc1ccc(C2C3=C(CCCC3=O)N(CC(=O)O)C3=C2C(=O)CCC3)cc1Br,14,-4,0,0,-1
Cc1cc(NS(=O)(=O)c2ccc(NC(=O)COc3ccccc3[N+](=O)[O-])cc2)no1,74*,0,0,/,/
N#C[C@H]1[C@@H](c2ccc(/C=C/c3ccccc3)cc2)[C@@H](CO)N1C(=O)C1CCCC1,0,5,0,/,7
CCCN(C)C[C@H]1Oc2ncc(-c3cccc(C(=O)N(C)C)c3)cc2C(=O)N([C@H](C)CO)C[C@@H]1C,-1,17,0,/,-3
Cc1cccc(N2C(=O)c3cccc4cccc(c34)C2=O)c1,1,4,0,-3,-1
CC1C(=O)N(Cc2cn(Cc3ccco3)nn2)CCS(=O)(=O)N1Cc1ccc(-c2ccccc2C(F)(F)F)cc1 (stereo not drawn),5,65*,0,-4,-5
C[C@@H]1CN([C@H](C)CO)C(=O)c2cc(N(C)C)ccc2O[C@@H](C)CCCCO[C@@H]1CN(C)Cc1ccc(C(=O)Nc2ccccc2N)cc1,/,/,0,/,/
Cc1cc(C2(O)C(=O)Nc3ccccc32)ccc1F (stereo not drawn),36*,-3,0,-20,-8
C[C@@H]1CN([C@@H](C)CO)C(=O)c2cccc(NC(=O)Nc3ccc4c(c3)OCO4)c2O[C@@H]1CN(C)C,0,24*,-1,/,/

# High-throughput results as filed in PubChem.
